Bioassay records (PubChem)
aSyn 5UTR inh: MLPCN primary screen, SNCA 5' untranslated region; alpha-synuclein 5'UTR reporter, inhibitor activity; inhibition, % (tested at 7.5 µM); hit rate 0.82% among 300,000; AID 1813; in the data active = inhibition above about 60%;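 also: H4 neuroglioblastoma cells stably carrying SNCA 5'UTR luciferase fusion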
Mdm2-MdmX inh: human Mdm2/MdmX binding inhibition. O15151+Q00987. inhibition, % at 8 µM. hit rate 3% among 330,000. SaOS-2 split-luciferase Mdm2/MdmX complementation, luminescence;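 active = inhibition of at least 50% at 8 µM in the primary screen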
Jurkat NFkB inh: inhibitors of the PMA/ionomycin-induced NF-kB reporter in Jurkat cells; PMA/ionomycin-induced NF-kB luciferase reporter, luminescence; hit rate 0.53% among 330,000; inhibition, % at 4 µM; in the data active = inhibition above about 50%
IMP-1 inhibitor: blocks Pseudomonas aeruginosa IMP-1 metallo-beta-lactamase; purified IMP-1, nitrocefin hydrolysis, epi-absorbance fluorescence; inhibition, % at 5.6 µM; hit rate 0.45% among 290,000; AID 1556;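 active = inhibition above the mean plus 3 SD of all compounds in the same screening run, cut at about 4.5% in these data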
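System: Purified IMP-1 | Read-out basis: Percent enzyme inhibition | Controls: IMP-1 with DMSO as 0%, enzyme-free DMSO as 100% | Replicates: One well per compound | Doses: 5.6 µM nominal single concentration | Detection: Epi-absorbance fluorescence, 480 nm excitation, 530 nm emission | Incubation: 25 °C, 15 min preincubation, 25 min reaction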
VIM-2 inh: inhibitors of Pseudomonas aeruginosa VIM-2 metallo-beta-lactamase. inhibition, % at 5.6 µM. AID 1527. purified VIM-2, nitrocefin hydrolysis, epi-absorbance fluorescence. hit rate 0.89% among 290,000;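 active = inhibition above the mean of all tested compounds plus 3 SD, cutoff set per screening run, cut at about 7.5% in these data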;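 also: red hydrolysis product quenches plate fluorescence so inhibitors raise well fluorescence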
697 NFkB inh: lowers PMA/ionomycin-induced NF-kB signal in 697 B cells. hit rate 0.33% among 330,000. 697 B-cell NF-kB luciferase reporter, 16 h. inhibition, % at 4 µM; in the data active = inhibition above about 35%
Mdm2 MdmX conf: human Mdm2/MdmX binding inhibition, confirmed. shares compounds with Mdm2-MdmX inh. luminescent assay. inhibition, % at 8 µM. AID 489028. hit rate 55% among 10,000; in the data active = inhibition above about 40%
Full FLuc ctr: inhibits full-length luciferase, flagging false Mdm2/MdmX hits | shares compounds with Mdm2-MdmX inh | SaOS-2 full-length luciferase counterscreen, luminescence | inhibition, % at 8 µM | hit rate 77% among 6,200;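 active = mean inhibition at 8 µM reaching about 37%, which flags the compound as non-specific, limit read from the data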;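 also: p53-null SaOS-2 cells with luciferase driven by a doxycycline-inducible promoter; compound on cells about two nights before reading with doxycycline added after day one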
A number is an active result. Rows were chosen to be rich in hits. Some 4.7% of all compounds tested hit in one or more screens of this group.

For CN1CCN(Cc2cc3c(cc2[N+](=O)[O-])OCO3)CC1 the results were aSyn 5UTR inh inactive, Mdm2-MdmX inh inactive, Jurkat NFkB inh inactive, IMP-1 inhibitor inactive, VIM-2 inh inactive and 697 NFkB inh inactive.
Screening COC(=O)C1=C(c2ccc(F)cc2OCc2ccccc2)C[C@@H]2CC[C@H]1N2C(=O)NCc1ccc(N(C)C)cc1 returned Mdm2-MdmX inh inactive, Jurkat NFkB inh inactive and 697 NFkB inh inactive.
Screening CN1Cc2c(c(C#N)c(N)n(C)c2=S)CC1(C)C returned aSyn 5UTR inh inactive, Mdm2-MdmX inh inactive, Jurkat NFkB inh inactive, IMP-1 inhibitor inactive, VIM-2 inh inactive and 697 NFkB inh inactive.
For C[C@]12CC[C@H](O)CC1=CCC1C2CC[C@]2(C)C(=O)[C@H](Br)CC12 (some centres not stated) the results were Mdm2-MdmX inh 50.0, Jurkat NFkB inh inactive, 697 NFkB inh inactive and Mdm2 MdmX conf inactive.
Cc1cc(-c2ccccc2)cc(-c2ccccc2)[n+]1CCc1ccccc1 was read as aSyn 5UTR inh inactive, Mdm2-MdmX inh 60.7, Jurkat NFkB inh inactive, 697 NFkB inh inactive and Mdm2 MdmX conf inactive.
For C/C1=C\[C@@H](C)C/C=C/[C@H]2[C@@H]3O[C@]3(C)[C@@H](C)[C@H]3[C@H](Cc4c[nH]c5ccccc45)NC(=O)[C@]32C(=O)/C=C/C(=O)[C@@H]1O the results were aSyn 5UTR inh 81.1, Mdm2-MdmX inh 82.6, Jurkat NFkB inh inactive, IMP-1 inhibitor inactive, VIM-2 inh inactive, 697 NFkB inh inactive, Mdm2 MdmX conf 45.7 and Full FLuc ctr inactive.
For COC(=O)[C@@H]1C[C@]2(C(=O)O)c3ccccc3N(OOSc3ccccc3)[C@@H]2N1C(=O)OC the results were aSyn 5UTR inh inactive, Mdm2-MdmX inh inactive, Jurkat NFkB inh inactive and 697 NFkB inh inactive.
Screening O=c1[nH]c(=S)[nH]c(O)c1N=Nc1ccc(S(=O)(=O)N2CCc3ccccc32)cc1 returned aSyn 5UTR inh inactive, Mdm2-MdmX inh 58.3, Jurkat NFkB inh inactive, IMP-1 inhibitor inactive, VIM-2 inh inactive, 697 NFkB inh inactive and Mdm2 MdmX conf inactive.
`O=[N+]([O-])c1ccccc1-c1cc(-c2ccccc2)cc(-c2ccccc2)[n+]1Cc1ccccc1Cl` gave aSyn 5UTR inh 63.8, Mdm2-MdmX inh 88.1, Jurkat NFkB inh inactive, 697 NFkB inh inactive, Mdm2 MdmX conf 69.0 and Full FLuc ctr inactive.
For COC(=O)C1=C(c2ccccc2OCc2ccccc2)C[C@@H]2CC[C@H]1N2C(=O)NCc1ccc(N(C)C)cc1 the results were Mdm2-MdmX inh 61.6, Jurkat NFkB inh inactive, 697 NFkB inh inactive and Mdm2 MdmX conf inactive.
Screening Cc1ccc(CN2CCCC(C(=O)c3sccc3C)C2)o1 (configuration not stated) returned aSyn 5UTR inh inactive, Mdm2-MdmX inh inactive, Jurkat NFkB inh inactive, IMP-1 inhibitor inactive, VIM-2 inh inactive and 697 NFkB inh inactive.
`C[CH2][Hg][S]c1ccccc1C(=O)O` gave Mdm2-MdmX inh 100.4, Jurkat NFkB inh inactive, 697 NFkB inh inactive, Mdm2 MdmX conf 100.5 and Full FLuc ctr 51.5.
Screening CC12CCC3C(CC=C4CC(O)CCC43C)C1C/C(=C\c1ccccc1F)C2=O (configuration not stated) returned aSyn 5UTR inh inactive, Mdm2-MdmX inh 77.8, Jurkat NFkB inh inactive, IMP-1 inhibitor inactive, VIM-2 inh inactive, 697 NFkB inh inactive and Mdm2 MdmX conf inactive.
`Cn1cccc1CNCCc1ccccc1F` gave aSyn 5UTR inh inactive, Mdm2-MdmX inh inactive, Jurkat NFkB inh inactive, IMP-1 inhibitor inactive, VIM-2 inh inactive and 697 NFkB inh inactive.
Screening O=[N+]([O-])c1cc(S(=O)(=O)c2ccc(O)c([N+](=O)[O-])c2)ccc1O returned aSyn 5UTR inh inactive, Mdm2-MdmX inh inactive, Jurkat NFkB inh inactive, IMP-1 inhibitor inactive, VIM-2 inh inactive and 697 NFkB inh inactive.
Screening COC(=O)C1=C(c2ccc(F)cc2OCc2ccccc2)C[C@@H]2CC[C@H]1N2C(=O)NCCOc1ccccc1Cl returned Mdm2-MdmX inh 57.2, Jurkat NFkB inh inactive, 697 NFkB inh inactive and Mdm2 MdmX conf inactive.
Screening C=C1[C@H]2CC[C@H]3[C@]4(C)C[C@H](O[C@H]5O[C@H](CO)[C@@H](OS(=O)(=O)O)[C@H](OS(=O)(=O)O)[C@H]5OC(=O)CC(C)C)C[C@@H](C(=O)O)[C@H]4CC[C@]3(C2)[C@H]1O returned Mdm2-MdmX inh inactive, Jurkat NFkB inh inactive and 697 NFkB inh inactive.
`COc1ccccc1OP(=O)(Nc1cccnc1)Oc1ccccc1OC` gave aSyn 5UTR inh inactive, Mdm2-MdmX inh 50.7, Jurkat NFkB inh inactive, IMP-1 inhibitor inactive, VIM-2 inh inactive, 697 NFkB inh inactive, Mdm2 MdmX conf 48.1 and Full FLuc ctr 74.4.
For C=Cc1ccc(Cn2c(C(=O)O)c(C=O)c3ccccc32)cc1 the results were aSyn 5UTR inh inactive, Mdm2-MdmX inh inactive, Jurkat NFkB inh inactive, IMP-1 inhibitor inactive, VIM-2 inh inactive and 697 NFkB inh inactive.
Screening CCOc1ccc(-c2cc(C)[n+](CCc3ccc(OC)c(OC)c3)c(-c3ccc(OCC)cc3)c2)cc1 returned aSyn 5UTR inh inactive, Mdm2-MdmX inh 80.6, Jurkat NFkB inh inactive, IMP-1 inhibitor inactive, VIM-2 inh inactive, 697 NFkB inh inactive, Mdm2 MdmX conf 61.4 and Full FLuc ctr inactive.
For CN(C)C(=O)Oc1ccc(Br)c2ccccc12 the results were aSyn 5UTR inh inactive, Mdm2-MdmX inh inactive, Jurkat NFkB inh inactive, IMP-1 inhibitor inactive, VIM-2 inh inactive and 697 NFkB inh inactive.
For O=C1CN=C(c2ccc[nH]2)c2cc(Cl)ccc2N1 the results were aSyn 5UTR inh inactive, Mdm2-MdmX inh 64.6, Jurkat NFkB inh inactive, IMP-1 inhibitor inactive, VIM-2 inh inactive, 697 NFkB inh inactive, Mdm2 MdmX conf 68.1 and Full FLuc ctr 52.9.
Screening Cc1ccc(/C=C2\C(=O)NC(=S)N(c3ccc(F)cc3)C2=O)s1 returned aSyn 5UTR inh inactive, Mdm2-MdmX inh 79.9, Jurkat NFkB inh inactive, IMP-1 inhibitor inactive, VIM-2 inh inactive, 697 NFkB inh inactive and Mdm2 MdmX conf inactive.
For COC(=O)C1=C(c2ccc(OC)c(OC)c2)C[C@@H]2CC[C@H]1N2C(=O)NC(C)C the results were Mdm2-MdmX inh inactive, Jurkat NFkB inh inactive and 697 NFkB inh inactive.
Brc1ccc2c(c1)C(OC1CN3CCC1CC3)c1ccccc1CS2 (configuration not stated) was read as aSyn 5UTR inh inactive, Mdm2-MdmX inh 80.2, Jurkat NFkB inh inactive, IMP-1 inhibitor inactive, VIM-2 inh inactive, 697 NFkB inh inactive, Mdm2 MdmX conf 66.8 and Full FLuc ctr inactive.
